# Measured values pooled from the literature.
# Compare with care: the assays were run in different laboratories.
# BMPR2: Bone morphogenetic protein receptor type-2 (BMPR2, Homo sapiens, UniProt Q13873)
# CDK9 with cyclin T1: Cyclin-dependent kinase 9, with cyclin T1 (CDK9, Homo sapiens, UniProt P50750)
# SULT1E1: Sulfotransferase 1E1 (SULT1E1, Homo sapiens, UniProt P49888)
# Stromelysin-2: Stromelysin-2 (Homo sapiens, UniProt P09238)
# PSMB6: Proteasome subunit beta type-6 (PSMB6, Homo sapiens, UniProt P28072)
# SGK2: Serine/threonine-protein kinase Sgk2 (SGK2, Homo sapiens, UniProt Q9HBY8)
# FAP: Prolyl endopeptidase FAP (FAP, Homo sapiens, UniProt Q12884)
Structure (SMILES),target,test,setting,endpoint,value
COc1ncccc1-c1cnn2ccc(N3CCN(C(=O)OC(C)C)CC3)nc12,BMPR2,"binding, competition with immobilised ligand",1 µM,remaining binding,72%
Cn1cc(-c2cc(F)cc(N3CCn4c(cc5c4CCCC5)C3=O)c2CO)cc(Nc2ccc(N3CCN(C4COC4)CC3)cn2)c1=O,"5'-AMP-activated protein kinase catalytic subunit alpha-2 (PRKAA2, Homo sapiens, UniProt P54646)","enzyme activity, inhibitor",0.1 µM,inhibition,14%
C#Cc1n[nH]c2c(-c3cn([C@@H](C)c4ccccn4)c(=O)[nH]c3=O)cc(F)cc12,CDK9 with cyclin T1,"enzyme activity, inhibitor",0.1 µM,inhibition,8.9%
Cc1nn(C)cc1-c1nc2c(N3CCN(Cc4ccc(Cl)cc4)CC3)c(Cl)cnc2[nH]1,BMPR2,"binding, competition with immobilised ligand",1 µM,remaining binding,100%
C#Cc1n[nH]c2c(-c3cn([C@@H](C)c4ccccc4)c(=O)[nH]c3=O)cc(F)cc12,CDK9 with cyclin T1,"enzyme activity, inhibitor",0.1 µM,inhibition,-1.8%
Oc1c(Br)cc(Br)cc1Oc1ccc(Br)cc1Br,SULT1E1,"enzyme activity, substrate",,Km,8.87 µM
N=C(N)c1ccc2cc(OC(=O)c3ccc(N=C(N)N)cc3)ccc2c1,Stromelysin-2,"enzyme activity, inhibitor",10 µM,inhibition,0%
Cc1cc(-c2nsc(=O)o2)c(S(C)(=O)=O)s1,PSMB6,"enzyme activity, inhibitor",,kinact/KI,1.4 M⁻¹ s⁻¹
CCOC(=O)c1ccc(OC(=O)CCCCCNC(=N)N)cc1,"Dipeptidyl peptidase 4 (DPP4, Homo sapiens, UniProt P27487)","enzyme activity, inhibitor",10 µM,inhibition,21%
Nc1ncc(-c2nc(N3CCOCC3)nc(N3CCOCC3)n2)c(C(F)F)n1,SGK2,"binding, competition with immobilised ligand",10 µM,remaining binding,84%
N#C[C@@H]1CC(F)(F)CN1C(=O)CNC(=O)c1ccnc2ccccc12,FAP,"enzyme activity, inhibitor",1 nM,inhibition,1%
Nc1cccc(-c2nsc(=O)o2)c1,PSMB6,"enzyme activity, inhibitor",,kinact/KI,0.61 M⁻¹ s⁻¹
COc1ccc(S(=O)(=O)N(CC(=O)NO)CC(C)C)cc1,Stromelysin-2,"enzyme activity, inhibitor",10 µM,inhibition,91%
COc1cc(Br)cc(Br)c1Oc1cc(Br)cc(Br)c1O,SULT1E1,"enzyme activity, substrate",,Km,1.09 µM
CN(C)C(=O)COC(=O)Cc1ccc(OC(=O)c2ccc(NC(=N)N)cc2)cc1,FAP,"enzyme activity, inhibitor",10 µM,inhibition,30%
Cn1cc(-c2cccc(N3CCc4c(sc5c4CC(C)(C)C5)C3=O)c2CO)cc(Nc2ccncn2)c1=O,SGK2,"enzyme activity, inhibitor",1 µM,inhibition,3%
